In ChEMBL document CHEMBL1153504, “Short-acting 5-(trifluoromethyl)pyrido[4,3-d]pyrimidin-4(3H)-one derivatives as orally-active calcium-sensing receptor antagonists” (Bioorg Med Chem Lett, 2009):
One block for each compound: values may come before it. Calls of active or inactive are those of the source. The calls are words filed in the database; no cut-off is given here.

Tests used:
[1] = Antagonist activity at human calcium receptor expressed in HEK293 cells assessed as inhibition of extracellular calcium-induced release of intracellular calcium strores into cytosol by FLIPR assay; format: functional, cell-based
[2] = Cmax in Sprague-Dawley rat at 1 mg/kg, iv; format: ADME, organism-based; design: dose 1 mg/kg, route intravenous; details: in vivo
How it was run: (§1)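 Male Sprague-Dawley rats, n = 2–5. iv dosing in glycerol formal containing 2% DMSO; po dosing as a spray dried dispersion. Plasma compound levels followed for PK parameters.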

[3] = Cmax in Sprague-Dawley rat at 10 mg/kg, po; format: ADME, organism-based; design: dose 10 mg/kg, route oral; details: in vivo; how it was run: as §1
[4] = Tmax in Sprague-Dawley rat at 1 mg/kg, iv; format: ADME, organism-based; design: dose 1 mg/kg, route intravenous; details: in vivo; how it was run: as §1
[5] = Plasma clearance in Sprague-Dawley rat at 1 mg/kg, iv; format: ADME, organism-based; design: dose 1 mg/kg, route intravenous; how it was run: as §1
[6] = (§2) Volume of distribution at steady state in Sprague-Dawley rat at 1 mg/kg, iv; format: ADME, organism-based; design: dose 1 mg/kg, route intravenous; details: Sprague-Dawley, in vivo, read-out: Vdss; how it was run: as §1
[7] = (§3) Terminal half life in Sprague-Dawley rat at 1 mg/kg, iv; format: ADME, organism-based; design: dose 1 mg/kg, route intravenous; details: Sprague-Dawley, in vivo, read-out: beta t1/2 (converted); how it was run: as §1
[8] = AUC in Sprague-Dawley rat at 1 mg/kg, iv; format: ADME, organism-based; design: dose 1 mg/kg, route intravenous; details: plasma; how it was run: as §1
Rattus norvegicus [9] = assay: Induction of bone formation in Sprague-Dawley rat assessed as stimulation of PTH level in plasma at 1 mg/kg, iv after 2 mins by ELISA; format: functional
How it was run: (§4)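 Male Sprague-Dawley rats, n = 5/6, given a single iv or po dose. Plasma PTH 1-84 measured by an ELISA specific for full-length rat PTH 1-84. Earliest sampling at ~2 min; comparison against baseline in vehicle-treated animals.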

Rattus norvegicus [10] = assay: Induction of bone formation in Sprague-Dawley rat assessed as stimulation of PTH level in plasma at 1 mg/kg, iv after 2 mins relative by ELISA to basal level; format: functional; how it was run: as §4
Rattus norvegicus [11] = assay: Induction of bone formation in Sprague-Dawley rat assessed as stimulation of PTH level in plasma at dose 10 mg/kg, po by ELISA; format: functional; how it was run: as §4
Rattus norvegicus [12] = assay: Induction of bone formation in Sprague-Dawley rat assessed as transient stimulation of PTH level in plasma at dose 10 mg/kg, po on day 1 by ELISA; format: functional, organism-based; design: dose 10 mg/kg
Rattus norvegicus [13] = assay: Induction of bone formation in Sprague-Dawley rat assessed as transient stimulation of PTH level in plasma at dose 10 mg/kg, po administered for 5 days measured on day 5 by ELISA; format: functional, organism-based; design: dose 10 mg/kg
Rattus norvegicus [14] = assay: Induction of bone formation in Sprague-Dawley rat assessed as sustained elevation of PTH level in plasma at dose 10 mg/kg, po administered for 5 days measured on day 5 by ELISA; format: functional, organism-based; design: dose 10 mg/kg
Rattus norvegicus [15] = species: Rattus norvegicus; assay: Ratio of AUC for 1-aminobenzotriazole led P450 inactivator pretreated Sprague-Dawley rat to AUC for normal Sprague-Dawley rat; format: ADME, organism-based; details: in vivo
[16] = Plasma clearance in 1-aminobenzotriazole led P450 inactivator pretreated Sprague-Dawley rat at 1 mg/kg, iv; format: ADME, organism-based; design: dose 1 mg/kg, route intravenous
Rattus norvegicus [17] = species: Rattus norvegicus; assay: Ratio of half life for 1-aminobenzotriazole led P450 inactivator pretreated Sprague-Dawley rat to half life for normal Sprague-Dawley rat; format: ADME, organism-based; details: in vivo
[18] = target: Voltage-gated inwardly rectifying potassium channel KCNH2 (Homo sapiens, UniProt Q12809); assay: Inhibition of human ERG
Chain of Voltage-gated inwardly rectifying potassium channel KCNH2 (Q12809 whole entry): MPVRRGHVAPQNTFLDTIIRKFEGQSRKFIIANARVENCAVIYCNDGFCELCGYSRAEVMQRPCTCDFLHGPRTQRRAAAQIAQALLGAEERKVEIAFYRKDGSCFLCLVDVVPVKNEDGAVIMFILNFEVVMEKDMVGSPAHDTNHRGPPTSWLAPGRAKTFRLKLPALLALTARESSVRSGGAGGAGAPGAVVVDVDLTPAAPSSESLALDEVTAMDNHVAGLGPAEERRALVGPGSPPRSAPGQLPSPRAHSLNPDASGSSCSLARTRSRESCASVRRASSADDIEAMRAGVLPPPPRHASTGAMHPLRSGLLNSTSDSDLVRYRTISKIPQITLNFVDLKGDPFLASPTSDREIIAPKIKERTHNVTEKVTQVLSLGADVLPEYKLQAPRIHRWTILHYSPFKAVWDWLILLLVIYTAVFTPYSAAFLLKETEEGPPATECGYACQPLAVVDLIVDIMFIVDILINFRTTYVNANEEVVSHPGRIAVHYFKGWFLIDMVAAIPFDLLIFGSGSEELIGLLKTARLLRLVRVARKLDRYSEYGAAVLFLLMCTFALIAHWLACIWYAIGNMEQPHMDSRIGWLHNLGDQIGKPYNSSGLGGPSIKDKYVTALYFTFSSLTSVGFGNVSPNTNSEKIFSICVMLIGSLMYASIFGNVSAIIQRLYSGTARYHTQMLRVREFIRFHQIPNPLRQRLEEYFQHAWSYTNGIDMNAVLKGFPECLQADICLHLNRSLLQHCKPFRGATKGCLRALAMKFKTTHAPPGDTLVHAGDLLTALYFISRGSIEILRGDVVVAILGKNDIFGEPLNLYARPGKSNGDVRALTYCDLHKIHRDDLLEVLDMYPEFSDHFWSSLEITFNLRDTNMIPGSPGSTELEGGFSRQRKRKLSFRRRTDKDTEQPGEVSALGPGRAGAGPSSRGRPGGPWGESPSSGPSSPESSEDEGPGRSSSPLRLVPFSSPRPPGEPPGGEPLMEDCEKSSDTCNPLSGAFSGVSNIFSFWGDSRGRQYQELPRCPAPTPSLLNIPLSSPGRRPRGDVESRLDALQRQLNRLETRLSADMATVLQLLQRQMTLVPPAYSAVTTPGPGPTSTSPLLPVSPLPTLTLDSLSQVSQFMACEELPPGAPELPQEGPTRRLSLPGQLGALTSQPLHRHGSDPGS

[19] = Half life in human; format: ADME, organism-based; details: in vivo
Rattus norvegicus [20] = assay: as §2; format: ADME, organism-based; design: dose 1 mg/kg, route intravenous; details: in vivo; how it was run: as §1
Rattus norvegicus [21] = assay: as §3; format: ADME, organism-based; design: dose 1 mg/kg, route intravenous; details: in vivo; how it was run: as §1

SMILES: C[C@H](Cc1ccc(F)c(F)c1)n1c(-c2ncccc2O)nc2ccnc(C(F)(F)F)c2c1=O
IC50 [1]: 8 nM
Cmax [2]: 133 ng/mL
Cmax [3]: 165 ng/mL
Tmax [4]: 18 min
clearance [5]: 46.5 mL/min/kg
Vd [6]: 8.6 L/kg
half-life [7]: 234 min
AUC [8]: 364 ng·h/mL
Activity (Rattus norvegicus [9]): 1303 pg/mL
fold change (FC) (Rattus norvegicus [10]): 10
Activity (Rattus norvegicus [11]): 599 pg/mL
Activity (Rattus norvegicus [12]): Active
Activity (Rattus norvegicus [13]): Active
Activity (Rattus norvegicus [14]): inactive

SMILES: CC(=O)Nc1cccnc1-c1nc2ccnc(C(F)(F)F)c2c(=O)n1[C@H](C)Cc1ccccc1
IC50 [1]: 19 nM

SMILES: CC(C)(Cc1ccc2ccccc2c1)NC[C@@H](O)COc1cccc(Cl)c1C#N
Activity [18]: Active
half-life [19]: 480 min

SMILES: O=c1c2c(N3CCCC3)nccc2nc(-c2ccccc2O)n1CCc1ccccc1
IC50 [1]: 5320 nM

SMILES: Cc1nccc2nc(-c3ccccc3O)n(CCc3ccccc3)c(=O)c12
IC50 [1]: 2990 nM

SMILES: O=c1c2c(C(F)(F)F)nccc2nc(-c2cscn2)n1CCc1ccccc1
IC50 [1]: 656 nM

SMILES: C[C@H](Cc1ccccc1)n1c(-c2ncccc2O)nc2ccnc(C(F)(F)F)c2c1=O
IC50 [1]: 22 nM

SMILES: O=c1c2c(C(F)(F)F)nccc2nc(-c2ncccc2O)n1CCc1ccccc1F
IC50 [1]: 151 nM

SMILES: C[C@H](Cc1ccccc1)n1c(-c2cscn2)nc2ccnc(C(F)(F)F)c2c1=O
IC50 [1]: 216 nM

SMILES: O=c1c2c(C(F)(F)F)nccc2nc(-c2cccc(F)c2O)n1CCc1ccccc1
IC50 [1]: 610 nM

SMILES: O=c1c2c(OC3CCC3)nccc2nc(-c2ccccc2O)n1CCc1ccccc1
IC50 [1]: 435 nM

SMILES: O=c1c2c(C(F)(F)F)nccc2nc(-c2ncccc2O)n1CCC1CCCCC1
IC50 [1]: 36 nM
clearance [5]: 35.9 mL/min/kg
Vd [6]: 3.2 L/kg
half-life [7]: 37.2 min
AUC [8]: 490 ng·h/mL

SMILES: COc1ccccc1CCn1c(-c2ncccc2O)nc2ccnc(C(F)(F)F)c2c1=O
IC50 [1]: 76 nM

Further lines, with some results ahead:

IC50 [1]: 132 nM
SMILES: O=c1c2c(C(F)(F)F)nccc2nc(-c2ccccc2O)n1CCc1ccccc1F

IC50 [1]: 41 nM
Cmax [2]: 125 ng/mL
Cmax [3]: 350 ng/mL
Tmax [4]: 30 min
clearance [5]: 32.2 mL/min/kg
Vd [6]: 1.4 L/kg
half-life [7]: 36 min
Ratio (Rattus norvegicus [15]): 4
AUC [8]: 518 ng·h/mL
clearance [16]: 7.8 mL/min/kg
Ratio (Rattus norvegicus [17]): 7
SMILES: C[C@H](Cc1ccccc1)n1c(-c2ccccc2O)nc2ccnc(C(F)(F)F)c2c1=O
Activity (Rattus norvegicus [9]): 921 pg/mL
Activity (Rattus norvegicus [11]): 620 pg/mL
Activity (Rattus norvegicus [12]): Active
Activity (Rattus norvegicus [13]): Active
Activity (Rattus norvegicus [14]): inactive

IC50 [1]: 25 nM
clearance [5]: 31.6 mL/min/kg
Vd [6]: 3.6 L/kg
half-life [7]: 91.8 min
AUC [8]: 528 ng·h/mL
SMILES: C[C@H](Cc1ccccc1)n1c(-c2cccc(F)c2O)nc2ccnc(C(F)(F)F)c2c1=O

IC50 [1]: 158 nM
SMILES: C[C@@H](Cc1ccccc1)n1c(-c2ccccc2O)nc2ccnc(C(F)(F)F)c2c1=O

IC50 [1]: 226 nM
SMILES: Cc1cccnc1-c1nc2ccnc(C(F)(F)F)c2c(=O)n1[C@H](C)Cc1ccccc1

IC50 [1]: 50 nM
SMILES: O=c1c2c(C(F)(F)F)nccc2nc(-c2ccccc2O)n1CCc1ccccc1

IC50 [1]: 79 nM
Vdss (Rattus norvegicus [20]): 6 L/kg
beta t1/2 (Rattus norvegicus [21]): 57 min
AUC [8]: 810 ng·h/mL
SMILES: C[C@H](Cc1ccccc1)n1c(-c2ncccc2Cl)nc2ccnc(C(F)(F)F)c2c1=O

IC50 [1]: 152 nM
SMILES: C[C@H](Cc1ccccc1)n1c(-c2ccccc2Cl)nc2ccnc(C(F)(F)F)c2c1=O

IC50 [1]: 64 nM
Cmax [2]: 100 ng/mL
Cmax [3]: 450 ng/mL
Tmax [4]: 78 min
Vdss (Rattus norvegicus [20]): 2.9 L/kg
beta t1/2 (Rattus norvegicus [21]): 48 min
AUC [8]: 1200 ng·h/mL
SMILES: C[C@H](Cc1ccccc1)n1c(-c2ncccc2C(F)(F)F)nc2ccnc(C(F)(F)F)c2c1=O

IC50 [1]: 106 nM
SMILES: O=c1c2c(Cl)nccc2nc(-c2ccccc2O)n1CCc1ccccc1

IC50 [1]: 1070 nM
SMILES: O=c1c2c(C(F)(F)F)nccc2nc(-c2ccccc2Cl)n1CCc1ccccc1

IC50 [1]: 224 nM
SMILES: CC(C)Oc1nccc2nc(-c3ccccc3O)n(CCc3ccccc3)c(=O)c12
